Data reported in PMC11310838 (RSC Advances, 2024).
Read-outs that look alike come from different tables or passages of the source.

Experiments:
MCF7 cell line = test: Sulforhodamine B; format: cell-based, human; conditions: for inhibition at 100 µM: read-out: Percentage of cell growth inhibition at [100 μM] MCF7; for IC50: read-out: IC50 (μM) ± SD MCF7
Outline: (§1)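 Carcinoma lines came from the National Cancer Institute, Cairo, and were grown as monolayers in DMEM with 10% FBS and 1% penicillin–streptomycin. Final DMSO was ≤0.1% (v/v). Cells were treated for 48 h either at a single 100 μM dose (% growth inhibition) or at 0, 6.25, 12.5, 25 and 50 μM. SRB staining was read at 570 nm as % viability. IC50 came from dose–response curve fitting.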

HEPG2 cell line = test: Sulforhodamine B; format: cell-based, human; conditions: for inhibition at 100 µM: read-out: Percentage of cell growth inhibition at [100 μM] HEPG2; for IC50: read-out: IC50 (μM) ± SD HEPG2
Outline: as §1

[1] = test system: HDF cell line (Human Dermal Fibroblasts); test: Sulforhodamine B; format: cell-based; conditions: 48 h; for inhibition at 100 µM: Homo sapiens, HDF, read-out: Percentage of cell growth inhibition at [100 μM] HDF
Outline: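 Normal human dermal fibroblasts came from the National Cancer Institute, Cairo. Final DMSO was ≤0.1% (v/v). Cells were exposed to the test compound at a single 100 μM dose for 48 h. Growth inhibition was measured by the sulforhodamine-B method, with absorbance read at 570 nm and expressed as percentage of cell viability.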

HCT116 cell line = test: Sulforhodamine B; format: cell-based, human; conditions: for inhibition at 100 µM: read-out: Percentage of cell growth inhibition at [100 μM] HCT116
Outline: as §1

[2] = test system: cancer cell lines (HCT116, HEPG2, MCF7); test: SRB single-dose screen, summary over cancer cell lines; format: cell-based; conditions: Homo sapiens, 48 h, read-out: percentage of cell growth inhibition on the cancer cell lines
Outline: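 Human carcinoma lines grown as monolayers in DMEM with 10% FBS and 1% penicillin–streptomycin. Each test compound was applied once at 100 μM for 48 h, with final DMSO at most 0.1% (v/v) in control and treated wells. Growth was measured by sulforhodamine-B staining, with OD read at 570 nm. Percentage growth inhibition was calculated from viability relative to the untreated control.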

[3] = single dose 100 μM, 48 h, SRB, mean ± SD
[4] = Homo sapiens, HCT-116, 48 h, read-out: IC50 (μM) ± SD HCT116, 48 h treatment, SRB

Row | SMILES | inhibition at 100 µM (MCF7 cell line; Homo sapiens, MCF7, 48 h) | inhibition at 100 µM (HEPG2 cell line; Homo sapiens, HepG2, 48 h) | inhibition at 100 µM [1] | inhibition at 100 µM (HCT116 cell line; Homo sapiens, HCT-116, 48 h) | other results
1 | O=C(COc1ccccc1C=NN=c1sc(-c2ccc(Cl)cc2)nn1-c1ccccc1)N1CCN(C(=O)COc2ccccc2C=NN=c2sc(-c3ccc(Cl)cc3)nn2-c2ccccc2)CC1 [Compound 13d, 1,1′-(Piperazine-1,4-diyl)bis(2-(2-(((5-(4-chlorophenyl)-3-phenyl-1,3,4-thiadiazol-2(3H)-ylidene)-hydrazono)methyl)phenoxy)ethanone)] | 86.4 ± 2.56% | 80 ± 3.39% | 64 ± 10.8% | 88.9 ± 1.38% | –
2 | Cc1nc(NN=Cc2ccc(OCC(=O)N3CCN(C(=O)COc4ccc(C=NNc5nc(C)c(N=Nc6ccc(Cl)cc6)s5)cc4)CC3)cc2)sc1N=Nc1ccc(Cl)cc1 [Compound 9d, 1,1′-(Piperazine-1,4-diyl)bis(2-(4-(((4-methyl-5-(4-chlorophenylazo)thiazol-2-yl)hydrazono)-methyl)phenoxy)ethanone)] | 90.5 ± 1.99% | 73.1 ± 5.28% | 57.7 ± 18% | 89.1 ± 2.04% | –
3 | COc1ccc(-c2csc(=NN=Cc3ccc(OCC(=O)N4CCN(C(=O)COc5ccc(C=NN=c6[nH]c(-c7ccc(OC)cc7)cs6)cc5)CC4)cc3)[nH]2)cc1 [Compound 15b, 1,1′-(Piperazine-1,4-diyl)bis(2-(4-(((4-(4-methoxyphenyl)thiazol-2(3H)-ylidene)hydrazineylidene)-methyl)phenoxy)ethanone)] | 50.6 ± 10.2% | 83.4 ± 9.48% | 48 ± 48.5% | 21.8 ± 16.5% | –
4 | Cc1nc(NN=Cc2ccccc2OCC(=O)N2CCN(C(=O)COc3ccccc3C=NNc3nc(C)c(N=Nc4ccc(F)cc4)s3)CC2)sc1N=Nc1ccc(F)cc1 [Compound 9g, 1,1′-(Piperazine-1,4-diyl)bis(2-(2-(((4-methyl-5-(4-fluorophenylazo)thiazol-2-yl)hydrazono)-methyl)phenoxy)ethanone)] | 88.7 ± 4.11% | 91.8 ± 3.29% | 71.1 ± 21.6% | 80.6 ± 7.04% | –
5 | O=C(COc1ccc(C=NN=c2[nH]c(-c3cc4ccccc4oc3=O)cs2)cc1)N1CCN(C(=O)COc2ccc(C=NN=c3[nH]c(-c4cc5ccccc5oc4=O)cs3)cc2)CC1 [Compound 15e, 1,1′-(Piperazine-1,4-diyl)bis(2-(4-(((4-(coumarin-3-yl)thiazol-2(3H)-ylidene)hydrazineylidene)-methyl)phenoxy)ethanone)] | 68.4 ± 7.33% | 74.4 ± 4.88% | 68.1 ± 10.1% | 73.9 ± 4.08% | –
6 | Cc1nc(NN=Cc2ccccc2OCC(=O)N2CCN(C(=O)COc3ccccc3C=NNc3nc(C)c(N=Nc4ccc(Cl)cc4)s3)CC2)sc1N=Nc1ccc(Cl)cc1 [Compound 9h, 1,1′-(Piperazine-1,4-diyl)bis(2-(2-(((4-methyl-5-(4-chlorophenylazo)thiazol-2-yl)hydrazono)-methyl)phenoxy)ethanone)] | 81 ± 7.44% | 84 ± 3.07% | 56 ± 23.6% | 77.7 ± 8.59% | –
7 | NC(=S)NN=Cc1ccc(OCC(=O)N2CCN(C(=O)COc3ccc(C=NNC(N)=S)cc3)CC2)cc1 [Compound 7a, 1,1′-(Piperazine-1,4-diyl)bis(2-(4-(2-carbamothioylhydrazono)methylphenoxy)ethanone)] | 85.3 ± 5.2% | 83.3 ± 7.47% | 45.1 ± 30.1% | 86.2 ± 5.33% | –
8 | COc1cccc2c1C(=O)c1c(O)c3c(c(O)c1C2=O)C[C@@](O)(C(=O)CO)C[C@@H]3O[C@H]1C[C@H](N)[C@H](O)[C@H](C)O1 [DOX, reference compound] | – | – | – | – | IC50 (MCF7 cell line; 48 h treatment, SRB): 7.59 ± 1.4 µM; Percentage of cell growth inhibition at [100 μM] MCF7 (MCF7 cell line; [3]): 86.37 ± 1.82%; IC50 (HEPG2 cell line; 48 h treatment, SRB): 8.42 ± 1.7 µM; Percentage of cell growth inhibition at [100 μM] HEPG2 (HEPG2 cell line; [3]): 89.09 ± 0.63%; Percentage of cell growth inhibition at [100 μM] HDF ([1]; single dose 100 μM, SRB, normal cells, mean ± SD): 30.53 ± 9.75%; IC50 (HCT116 cell line; read-out: IC50 (μM) ± SD HCT116, 48 h treatment, SRB): 7.7 ± 1.5 µM; Percentage of cell growth inhibition at [100 μM] HCT116 (HCT116 cell line; [3]): 82.77 ± 2.98%
9 | O=C(COc1ccc(C=NN=c2sc(-c3ccccc3)nn2-c2ccccc2)cc1)N1CCN(C(=O)COc2ccc(C=NN=c3sc(-c4ccccc4)nn3-c3ccccc3)cc2)CC1 [Compound 13a, 1,1′-(Piperazine-1,4-diyl)bis(2-(4-(((3,5-diphenyl-1,3,4-thiadiazol-2(3H)-ylidene)hydrazono)-methyl)phenoxy)ethanone)] | 88.2 ± 1.88% | 71.4 ± 4.92% | 52.5 ± 14.8% | 78.1 ± 5.78% | –
10 | O=C(COc1ccc(C=NN=c2[nH]c(-c3ccccc3)cs2)cc1)N1CCN(C(=O)COc2ccc(C=NN=c3[nH]c(-c4ccccc4)cs3)cc2)CC1 [Compound 15a, 1,1′-(Piperazine-1,4-diyl)bis(2-(4-(((4-phenylthiazol-2(3H)-ylidene)hydrazineylidene)methyl)-phenoxy)ethanone)] | 87.3 ± 1.63% | 67.9 ± 7.03% | 50.2 ± 21.5% | 78.1 ± 6.5% | –
11 | Cc1nc(NN=Cc2ccc(OCC(=O)N3CCN(C(=O)COc4ccc(C=NNc5nc(C)c(N=Nc6ccc([N+](=O)[O-])cc6)s5)cc4)CC3)cc2)sc1N=Nc1ccc([N+](=O)[O-])cc1 [Compound 9e, 1,1′-(Piperazine-1,4-diyl)bis(2-(4-(((4-methyl-5-(4-nitrophenylazo)thiazol-2-yl)hydrazono)methyl)-phenoxy)ethanone)] | 84.6 ± 2.02% | 77.5 ± 7.73% | 18.6 ± 32.1% | 86.8 ± 2.09% | IC50 (MCF7 cell line; Homo sapiens, MCF7, 48 h): 22 ± 4.5 µM; IC50 (HEPG2 cell line; Homo sapiens, HepG2, 48 h): 32.2 ± 4.5 µM; IC50 (HCT116 cell line; [4]): 20.4 ± 3.4 µM; inhibition at 100 µM [2]: > 80%
12 | O=C(COc1ccccc1C=NN=c1sc(-c2ccccc2)nn1-c1ccccc1)N1CCN(C(=O)COc2ccccc2C=NN=c2sc(-c3ccccc3)nn2-c2ccccc2)CC1 [Compound 13c, 1,1′-(Piperazine-1,4-diyl)bis(2-(2-(((3,5-diphenyl-1,3,4-thiadiazol-2(3H)-ylidene)hydrazono)-methyl)phenoxy)ethanone)] | 86.2 ± 1.83% | 68.8 ± 12.7% | 60.8 ± 3.09% | 76.4 ± 5.38% | –
13 | Cc1nc(NN=Cc2ccc(OCC(=O)N3CCN(C(=O)COc4ccc(C=NNc5nc(C)c(N=Nc6ccc(F)cc6)s5)cc4)CC3)cc2)sc1N=Nc1ccc(F)cc1 [Compound 9c, 1,1′-(Piperazine-1,4-diyl)bis(2-(4-(((4-methyl-5-(4-fluorophenylazo)thiazol-2-yl)hydrazono)-methyl)phenoxy)ethanone)] | 90.3 ± 1.3% | 77.2 ± 3.1% | 67.7 ± 11.5% | 87.2 ± 4.53% | –
14 | O=C(COc1ccc(C=NN=c2sc(-c3ccc(Cl)cc3)nn2-c2ccccc2)cc1)N1CCN(C(=O)COc2ccc(C=NN=c3sc(-c4ccc(Cl)cc4)nn3-c3ccccc3)cc2)CC1 [Compound 13b, 1,1′-(Piperazine-1,4-diyl)bis(2-(4-(((5-(4-chlorophenyl)-3-phenyl-1,3,4-thiadiazol-2(3H)-ylidene)-hydrazono)methyl)phenoxy)ethanone)] | 90.8 ± 1.39% | 85.1 ± 3.16% | 79.2 ± 3.71% | 89.3 ± 2.83% | IC50 (MCF7 cell line; Homo sapiens, MCF7, 48 h): 19.4 ± 3 µM; IC50 (HEPG2 cell line; Homo sapiens, HepG2, 48 h): 24.5 ± 4 µM; IC50 (HCT116 cell line; [4]): 18.4 ± 4 µM; inhibition at 100 µM [2]: > 80%
15 | O=C(COc1ccccc1C=NN=c1[nH]c(-c2cc3ccccc3oc2=O)cs1)N1CCN(C(=O)COc2ccccc2C=NN=c2[nH]c(-c3cc4ccccc4oc3=O)cs2)CC1 [Compound 15h, 1,1′-(Piperazine-1,4-diyl)bis(2-(2-(((4-(coumarin-3-yl)thiazol-2(3H)-ylidene)hydrazineylidene)-methyl)phenoxy)ethanone)] | 46.7 ± 11.3% | 70.1 ± 8.68% | 44 ± 51.5% | 36.4 ± 13.8% | –
16 | Cc1nc(NN=Cc2ccccc2OCC(=O)N2CCN(C(=O)COc3ccccc3C=NNc3nc(C)c(N=Nc4ccc([N+](=O)[O-])cc4)s3)CC2)sc1N=Nc1ccc([N+](=O)[O-])cc1 [Compound 9j, 1,1′-(Piperazine-1,4-diyl)bis(2-(2-(((4-methyl-5-(4-nitrophenylazo)thiazol-2-yl)hydrazono)-methyl)phenoxy)ethanone)] | 71.4 ± 20.5% | 83.1 ± 7.22% | 12 ± 6.04% | 87.7 ± 4.3% | –
17 | Cc1ccc(N=Nc2sc(NN=Cc3ccccc3OCC(=O)N3CCN(C(=O)COc4ccccc4C=NNc4nc(C)c(N=Nc5ccc(C)cc5)s4)CC3)nc2C)cc1 [Compound 9f, 1,1′-(Piperazine-1,4-diyl)bis(2-(2-(((4-methyl-5-(4-tolylazo)thiazol-2-yl)hydrazono)methyl)-phenoxy)ethanone)] | 85.5 ± 2.11% | 93.5 ± 2.07% | 78.3 ± 3.64% | 85.4 ± 6.41% | –
